In ChEMBL document CHEMBL1124128, “Angiotensin-converting enzyme inhibitors. Mercaptan, carboxyalkyl dipeptide, and phosphinic acid inhibitors incorporating 4-substituted prolines” (J Med Chem, 1988):
pIC50: −log10 of the molar value. Values joined by “and” are separate entries in the source; they are usually repeats but may differ in a detail not shown here. Equal values may be shown once.

How the values were obtained:
[1] = test system: Rattus norvegicus; assay: % Inhibition of angiotensin-I induced pressor response in normotensive rats after peroral dosing of 1.5 umol/kg; assay type: functional; details: po
Procedure, shortened: (§1)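 Conscious, unrestrained catheterized male Sprague–Dawley rats (225–275 g) had direct aortic pressure recording. Baseline pressor responses were taken to AI (310 ng/kg iv) and AII (100 ng/kg iv). Compound was given orally in water, 5% NaHCO3 or 1% agar suspension. AI and AII responses were then tracked up to 280 min. Maximum % inhibition is the mean response of four animals per dose.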

[2] = test system: Rattus norvegicus; assay: % Inhibition of angiotensin-I induced pressor response in normotensive rats after peroral dosing of 0.5 umol/kg; assay type: functional; details: po; procedure, shortened: as §1
[3] = test system: Rattus norvegicus; assay: % Inhibition of angiotensin-I induced pressor response in normotensive rats after peroral dosing of 5 umol/kg; assay type: functional; details: po; procedure, shortened: as §1
[4] = target: T1, Angiotensin-converting enzyme (Rattus norvegicus, UniProt P47820); assay: In vitro inhibitory activity against angiotensin I converting enzyme of rats.; details: read-out: I50
T1 sequence (P47820 whole entry): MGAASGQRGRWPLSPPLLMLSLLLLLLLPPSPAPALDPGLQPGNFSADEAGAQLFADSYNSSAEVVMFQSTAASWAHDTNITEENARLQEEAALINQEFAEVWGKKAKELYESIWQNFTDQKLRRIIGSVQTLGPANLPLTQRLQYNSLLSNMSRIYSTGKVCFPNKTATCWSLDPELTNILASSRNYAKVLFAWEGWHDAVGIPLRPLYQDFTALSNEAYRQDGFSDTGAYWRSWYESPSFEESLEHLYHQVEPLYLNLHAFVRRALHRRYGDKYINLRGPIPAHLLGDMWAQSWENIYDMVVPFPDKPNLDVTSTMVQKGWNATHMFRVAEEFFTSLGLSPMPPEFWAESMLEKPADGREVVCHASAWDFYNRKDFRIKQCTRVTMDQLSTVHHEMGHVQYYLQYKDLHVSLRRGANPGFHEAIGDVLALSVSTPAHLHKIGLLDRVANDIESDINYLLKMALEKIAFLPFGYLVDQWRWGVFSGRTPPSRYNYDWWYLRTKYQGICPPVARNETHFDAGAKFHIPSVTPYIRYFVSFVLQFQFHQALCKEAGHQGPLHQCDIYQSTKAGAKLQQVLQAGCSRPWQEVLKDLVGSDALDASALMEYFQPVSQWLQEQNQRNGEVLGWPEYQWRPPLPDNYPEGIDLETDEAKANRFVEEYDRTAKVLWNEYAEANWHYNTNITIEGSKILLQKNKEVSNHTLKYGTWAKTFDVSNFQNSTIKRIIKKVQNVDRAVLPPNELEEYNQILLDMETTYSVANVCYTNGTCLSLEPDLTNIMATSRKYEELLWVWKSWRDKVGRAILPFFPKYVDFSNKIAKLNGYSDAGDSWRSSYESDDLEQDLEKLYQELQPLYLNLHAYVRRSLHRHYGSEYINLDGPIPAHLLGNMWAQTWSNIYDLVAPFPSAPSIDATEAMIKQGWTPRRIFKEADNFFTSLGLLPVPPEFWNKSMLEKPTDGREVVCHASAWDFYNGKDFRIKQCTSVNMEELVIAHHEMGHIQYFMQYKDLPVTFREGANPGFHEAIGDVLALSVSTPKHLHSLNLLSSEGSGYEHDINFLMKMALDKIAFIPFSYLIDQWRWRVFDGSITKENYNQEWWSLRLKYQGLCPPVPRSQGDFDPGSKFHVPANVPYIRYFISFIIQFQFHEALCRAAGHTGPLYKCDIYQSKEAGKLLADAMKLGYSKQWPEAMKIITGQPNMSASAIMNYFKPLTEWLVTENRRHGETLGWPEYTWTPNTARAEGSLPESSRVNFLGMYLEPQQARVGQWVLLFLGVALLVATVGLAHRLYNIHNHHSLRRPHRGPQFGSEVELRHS

[5] = test system: Rattus norvegicus; assay: % Inhibition of angiotensin-I induced pressor response in normotensive rats after intravenous dosing of 0.5 umol/kg; assay type: functional
Procedure, shortened: (§2)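 Conscious, unrestrained male Sprague–Dawley rats (225–275 g) with indwelling aortic and vena caval catheters, allowed at least 2 weeks of recovery. Aortic pressure recorded directly. Baseline pressor responses to AI (310 ng/kg iv) and AII (100 ng/kg iv) were taken first. Compound was given iv in 0.1 mL water or 5% NaHCO3, and responses were followed for up to 70 min. Maximum % inhibition is the mean of four animals per dose.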

[6] = target: T2, Angiotensin-converting enzyme (Rattus norvegicus) (UniProt P47820); assay: In vitro inhibition of rat Angiotensin I converting enzyme
T2 sequence (whole entry): T1 sequence (P47820 whole entry)

[7] = test system: Rattus norvegicus; assay: % Inhibition of angiotensin-I induced pressor response in normotensive rats after intravenous dosing of 0.15 umol/kg; assay type: functional; procedure, shortened: as §2
[8] = test system: Rattus norvegicus; assay: % Inhibition of angiotensin-I induced pressor response in normotensive rats after peroral dosing of 50 umol/kg; assay type: functional; details: po; procedure, shortened: as §1
[9] = test system: Rattus norvegicus; assay: % Inhibition of angiotensin-I induced pressor response in normotensive rats after intravenous dosing of 0.015 umol/kg; assay type: functional
Procedure, shortened: (§3)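 Male Sprague–Dawley rats (225–275 g) fitted with indwelling abdominal aorta and vena cava catheters, recovered at least 2 weeks, then tested conscious and unrestrained. Aortic pressure was recorded directly. Pressor responses to AI (310 ng/kg iv) and AII (100 ng/kg iv) were taken before dosing. Compound was given iv in water or 5% NaHCO3, and responses were followed up to 70 min. Maximum % inhibition is the mean of four animals per dose.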

[10] = test system: Rattus norvegicus; assay: % Inhibition of angiotensin-I induced pressor response in normotensive rats after intravenous dosing of 0.05 umol/kg; assay type: functional; procedure, shortened: as §3
[11] = test system: Rattus norvegicus; assay: % Inhibition of angiotensin-I induced pressor response in normotensive rats after peroral dosing of 15 umol/kg; assay type: functional; details: po; procedure, shortened: as §1
[12] = test system: Rattus norvegicus; assay: % Inhibition of angiotensin-I induced pressor response in normotensive rats after intravenous dosing of 1.5 umol/kg; assay type: functional; procedure, shortened: as §2

CCOC(=O)[C@H](CCc1ccccc1)N[C@@H](C)C(=O)N1C[C@@H](Sc2ccccc2)C[C@H]1C(=O)O
inhibition in vivo at 1.5 µmol/kg [1]: 81% | inhibition in vivo at 0.5 µmol/kg [2]: 29% | inhibition in vivo at 5 µmol/kg [3]: 86%

C[C@H](CS)C(=O)N1C[C@@H](Sc2ccccc2)C[C@H]1C(=O)O [ZOFENOPRILAT]
pIC50 [4]: 8.10

C[C@H](CS)C(=O)N1C[C@@H](Oc2ccccc2)C[C@H]1C(=O)O
pIC50 [4]: 7.01

COC1(OC)C[C@@H](C(=O)O)N(C(=O)[C@H](C)CS)C1
pIC50 [4]: 8.14

O=C(O)[C@@H]1CC2(CN1C(=O)CP(=O)(O)CCCCc1ccccc1)SCCS2
inhibition in vivo at 0.5 µmol/kg [5]: 90% | inhibition in vivo at 5 µmol/kg [3]: 28% | T50 [6]: 4 nM and 2 nM | inhibition in vivo at 0.15 µmol/kg [7]: 80% | inhibition in vivo at 50 µmol/kg [8]: 94% | inhibition in vivo at 0.015 µmol/kg [9]: 20% | inhibition in vivo at 0.05 µmol/kg [10]: 47% | inhibition in vivo at 15 µmol/kg [11]: 74%

C[C@H](CS)C(=O)N1C[C@@H](Sc2ccc(Cl)cc2)C[C@H]1C(=O)O
pIC50 [4]: 7.96

C[C@H](CS)C(=O)N1C[C@@H]([S+]([O-])c2ccccc2)C[C@H]1C(=O)O (stereo partly specified)
pIC50 [4]: 7.34

CS[C@@H]1C[C@@H](C(=O)O)N(C(=O)[C@H](C)N[C@@H](CCc2ccccc2)C(=O)O)C1
pIC50 [4]: 8.30 | inhibition in vivo at 0.15 µmol/kg [7]: 77% | inhibition in vivo at 0.015 µmol/kg [9]: 29% | inhibition in vivo at 0.05 µmol/kg [10]: 69%

C[C@H](N[C@@H](CCc1ccccc1)C(=O)O)C(=O)N1C[C@H](Sc2ccccc2)C[C@H]1C(=O)O
pIC50 [4]: 8.70 | inhibition in vivo at 0.015 µmol/kg [9]: 57% | inhibition in vivo at 0.05 µmol/kg [10]: 94%

O=C(O)[C@@H]1C[C@H](Cc2ccccc2)CN1C(=O)CP(=O)(O)CCCCc1ccccc1
T50 [6]: 10 nM

CS[C@H]1C[C@@H](C(=O)O)N(C(=O)[C@H](C)CS)C1
pIC50 [4]: 8.52

CCOC(=O)[C@H](CCc1ccccc1)N[C@@H](C)C(=O)N1CCC[C@H]1C(=O)O
inhibition in vivo at 1.5 µmol/kg [1]: 84% | inhibition in vivo at 0.5 µmol/kg [2]: 50% | inhibition in vivo at 5 µmol/kg [3]: 83%

C[C@H](CS)C(=O)N1C[C@@H](S(=O)(=O)c2ccccc2)C[C@H]1C(=O)O
pIC50 [4]: 7.55

C[C@H](N[C@@H](CCc1ccccc1)C(=O)O)C(=O)N1C[C@@H](Sc2ccccc2)C[C@H]1C(=O)O
pIC50 [4]: 8.70 | inhibition in vivo at 1.5 µmol/kg [1]: 31% | inhibition in vivo at 0.5 µmol/kg [2]: 23% | inhibition in vivo at 5 µmol/kg [3]: 67% | inhibition in vivo at 0.15 µmol/kg [7]: 85% | inhibition in vivo at 0.015 µmol/kg [9]: 20% | inhibition in vivo at 0.05 µmol/kg [10]: 43% | inhibition in vivo at 15 µmol/kg [11]: 78%

C[C@H](CS)C(=O)N1C[C@@H](O)C[C@H]1C(=O)O
pIC50 [4]: 8.07

C[C@H](N[C@@H](CCc1ccccc1)C(=O)O)C(=O)N1CCC[C@H]1C(=O)O [ENALAPRILAT ANHYDROUS]
inhibition in vivo at 5 µmol/kg [3]: 46% | inhibition in vivo at 0.15 µmol/kg [7]: 90% | inhibition in vivo at 0.015 µmol/kg [9]: 11% | inhibition in vivo at 0.05 µmol/kg [10]: 67% | inhibition in vivo at 15 µmol/kg [11]: 85%

CO[C@H]1C[C@@H](C(=O)O)N(C(=O)CP(=O)(O)CCCCc2ccccc2)C1
inhibition in vivo at 0.5 µmol/kg [5]: 90% | T50 [6]: 60 nM | inhibition in vivo at 0.15 µmol/kg [7]: 55% | inhibition in vivo at 0.05 µmol/kg [10]: 16%

CS[C@H]1C[C@@H](C(=O)O)N(C(=O)CP(=O)(O)CCCCc2ccccc2)C1
inhibition in vivo at 1.5 µmol/kg [12]: 89% | inhibition in vivo at 0.5 µmol/kg [5]: 69% | T50 [6]: 32 nM | inhibition in vivo at 0.15 µmol/kg [7]: 29%

C[C@H](N[C@@H](CCc1ccccc1)C(=O)O)C(=O)N1C[C@@H](C2CCCCC2)C[C@H]1C(=O)O
pIC50 [4]: 8.30 | inhibition in vivo at 0.15 µmol/kg [7]: 92% | inhibition in vivo at 0.015 µmol/kg [9]: 21% | inhibition in vivo at 0.05 µmol/kg [10]: 48%

C[C@H](CS)C(=O)N1CC(=O)C[C@H]1C(=O)O
pIC50 [4]: 7.80

CO[C@@H]1C[C@@H](C(=O)O)N(C(=O)[C@H](C)CS)C1
pIC50 [4]: 7.92

CS[C@@H]1C[C@@H](C(=O)O)N(C(=O)CP(=O)(O)CCCCc2ccccc2)C1
inhibition in vivo at 0.5 µmol/kg [5]: 79% | T50 [6]: 29 nM | inhibition in vivo at 0.15 µmol/kg [7]: 27% | inhibition in vivo at 0.015 µmol/kg [9]: 7% | inhibition in vivo at 0.05 µmol/kg [10]: 44%

C[C@H](CS)C(=O)N1C[C@@H](C2CCCCC2)C[C@H]1C(=O)O
pIC50 [4]: 8.70

O=C(O)[C@@H]1C[C@H](c2ccccc2)CN1C(=O)CP(=O)(O)CCCCc1ccccc1
inhibition in vivo at 0.5 µmol/kg [5]: 97% | T50 [6]: 7 nM | inhibition in vivo at 0.15 µmol/kg [7]: 69% | inhibition in vivo at 0.05 µmol/kg [10]: 16%

C[C@H](CS)C(=O)N1C[C@@H](Oc2ccc3ccccc3c2)C[C@H]1C(=O)O
pIC50 [4]: 7.89

C[C@H](CS)C(=O)N1C[C@@H](c2ccccc2)C[C@H]1C(=O)O
pIC50 [4]: 7.52

C[C@H](CS)C(=O)N1CC2(C[C@H]1C(=O)O)SCCS2
pIC50 [4]: 8.19

C[C@H](CS)C(=O)N1C[C@@H](Sc2ccc3ccccc3c2)C[C@H]1C(=O)O
pIC50 [4]: 7.02

O=C(O)[C@@H]1C[C@@H](c2ccccc2)CN1C(=O)CP(=O)(O)CCCCc1ccccc1
inhibition in vivo at 0.5 µmol/kg [5]: 76% | T50 [6]: 120 nM | inhibition in vivo at 0.15 µmol/kg [7]: 37% | inhibition in vivo at 0.05 µmol/kg [10]: 17%

C[C@H](N[C@@H](CCc1ccccc1)C(=O)O)C(=O)N1C[C@@H](c2ccccc2)C[C@H]1C(=O)O
pIC50 [4]: 8.30

C[C@H](CS)C(=O)N1CC2(C[C@H]1C(=O)O)OCCO2
pIC50 [4]: 8.54

CO[C@H]1C[C@@H](C(=O)O)N(C(=O)[C@H](C)CS)C1
pIC50 [4]: 8.55

C[C@H]1C[C@@H](C(=O)O)N(C(=O)[C@H](C)CS)C1
pIC50 [4]: 8.70

C[C@H](CS)C(=O)N1C[C@@H](Sc2ccc(F)cc2)C[C@H]1C(=O)O
pIC50 [4]: 7.77

C[C@H](CS)C(=O)N1C[C@H](O)C[C@H]1C(=O)O
pIC50 [4]: 7.59
